These results are taken from ChEMBL document CHEMBL3124791 (J Med Chem, 2014).

For one data set, the system named is KB. Description: Cytotoxicity against human KB cells by SRB assay. Type of data set: functional. The method in brief:
(§1)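 Sulforhodamine B growth assay across A-549, KB, P-gp-expressing KBvin and DU145 lines. […] Mean ± SD, at least triplicate.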

Data set [1] can be described thus: Cytotoxicity against human KBVIN cells by SRB assay. Format: functional. The method, boiled down: as §1
The test system of data set [2] is A549. The experiment in a line: Cytotoxicity against human A549 cells by SRB assay. Format: functional. The method, boiled down: as §1
For a further data set, the system named is DU-145. Description: Cytotoxicity against human DU145 cells by SRB assay. Format: functional. The method, boiled down:
as §1

The subject of data set [3] is Mus musculus. Description: Toxicity in athymic Balb/c nu/nu mouse xenografted with human MCF7 cells assessed as death at 4 mg/kg, iv administered as Q3D X 6 regimen. Type of data set: organism-based. Further details: dose 4 mg/kg, route intravenous. The note with it: in vivo. The method, boiled down: (§2)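 At 100–300 mm3 tumors, mice sorted into treated and control groups (n = 7). Dosing 4 mg/kg i.v. every 3 days; vehicle 5% PEG400/PBS. Stopped when control tumors reached about 1500 mm3; tumors excised and weighed. Inhibitory rate = [1 − mean treated/control tumor weight] × 100; body weight and deaths recorded.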

A further data set concerns MCF7. Description: Antitumor activity against human MCF7 cells xenografted in athymic Balb/c nu/nu mouse assessed as tumor growth inhibition at 4 mg/kg, iv administered as Q3D X 6 regimen. Format: functional. The method, boiled down: as §2
Data set [4] concerns Mus musculus. The experiment in a line: Toxicity in athymic Balb/c nu/nu mouse xenografted with human MCF7 cells assessed as change in body weight at 4 mg/kg, iv administered as Q3D X 6 regimen (reference value: 0.10%). Format: organism-based. Further details: dose 4 mg/kg, route intravenous. The note with it: in vivo. The method in brief:
as §2

The target in data set [5] is T1, Tubulin (Homo sapiens) (UniProt P68371+Q9H4B7+P0DPH7+P68366+Q13509+Q71U36+P04350+Q3ZCM7+P07437+P68363+Q9BQE3+Q6PEY2+Q13885+Q9BVA1+Q9BUF5). Description: Displacement of [3H]colchine from tubulin (unknown origin) at 1 uM after 10 mins. Format: protein-complex assay.
Data set [6] can be described thus: (§3) Competitive inhibition of dog brain tubulin using colchicine as substrate incubated for 45 mins prior to substrate addition measured after 45 mins by fluorescence assay. Further details: species or system Canis lupus familiaris. The method, boiled down: (§4)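 Dog brain tubulin 4 μM in 25 mM PIPES pH 6.8, 1 mM EGTA, 3 mM MgCl2, preincubated with compound (0.1–10 μM) 45 min at 37 °C. […] Mean ± SD, at least three replicates.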

The species entered for data set [7] is Canis lupus familiaris. The description is as §3. The method in brief: as §4
The test system of a further data set is Liver microsome. The experiment in a line: Half life in human liver microsomes at 1 uM by LC-MS analysis. Format: ADME.
The subject of data set [8] is A549. The experiment in a line: Cell cycle arrest in human A549 cells assessed as accumulation at G2/M phase after 24 hrs by propidium iodide staining-based FACS analysis. Format: functional.
The subject of data set [9] is A549. The experiment in a line: Cell cycle arrest in human A549 cells assessed as accumulation at G2/M phase at 3 nM after 24 hrs by propidium iodide staining-based FACS analysis. Type of data set: functional. The method, boiled down: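 A549 cells treated 24 h (0.1% DMSO control), washed in PBS, fixed in 70% ice-cold ethanol at 4 °C for 24 h. RNase (0.05 mg/mL, 37 °C, 30 min), then propidium iodide 0.05 mg/mL for 30 min at rt in the dark. Cell-cycle distribution read by flow cytometry.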

The target in data set [10] is T1, Tubulin (Homo sapiens). The experiment in a line: Displacement of [3H]colchine from tubulin (unknown origin) at 5 uM after 10 mins. Format: protein-complex assay.
For data set [11], the species on record is Canis lupus familiaris. Description: Competitive inhibition of dog brain tubulin using BODIPY FL-vinblastine as substrate at 30 to 100 uM incubated for 30 mins prior to substrate addition measured after 30 mins by fluorescence assay. The method, boiled down:
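Tubulin 4 μM from fresh dog brain in 25 mM PIPES pH 6.8, 1 mM EGTA, 3 mM MgCl2, preincubated with compound (10, 30, 100 μM) 30 min at 37 °C. BODIPY FL-vinblastine 2 μM then added for another 30 min. Fluorescence (ex 470/em 515 nm) decrease converted to % inhibition. Mean ± SD of at least three independent experiments.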

The target of data set [12] is T1, Tubulin (Homo sapiens). The experiment in a line: Inhibition of tubulin polymerization in human A549 cells assessed as disappearance of microtubule network at 3 nM after 24 hrs by Hoechst 33342 staining-based immunocytochemistry relative to control. Format: cell-based. The method in brief:
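A549 cells exposed to compound 24 h (0.1% DMSO control), fixed in 4% paraformaldehyde, permeabilized with 0.1% Triton X-100, blocked with 5% BSA. Stained with anti-α-tubulin (1:2000, 2 h) and a fluorescent anti-mouse secondary (1 h), nuclei with Hoechst 33342. Imaged at 20× for microtubule network loss.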

Data set [13] is described as follows: Aqueous solubility of the compound in phosphate buffer at pH 7.4 after 4 hrs by HPLC-UV method. Type of data set: physicochemical. The note with it: pH 7.4, 4 h.
Another data set has as its target Tubulin. Description: Inhibition of tubulin (unknown origin) polymerization incubated for 15 mins prior to GTP addition measured after 20 mins by turbidimetry. Type of data set: protein-complex assay, Homo sapiens.
For data set [14], the system named is A549. The experiment in a line: Cell cycle arrest in human A549 cells assessed as accumulation at G2/M phase at 300 nM after 24 hrs by propidium iodide staining-based FACS analysis. Type of data set: functional.
The species entered for data set [15] is Canis lupus familiaris. Particulars: 10 uM.
In data set [16] the target is T1, Tubulin (Homo sapiens). The experiment in a line: Inhibition of tubulin polymerization in human A549 cells assessed as disappearance of microtubule network at 100 nM after 24 hrs by Hoechst 33342 staining-based immunocytochemistry relative to control. Format: cell-based.

Each structure is given as a SMILES string. In brackets after ≈: the same amount, converted by molar mass. Activity calls are given as the source filed them. The calls are words filed in the database; no cut-off is given here.

As for `Cc1ccc2c(c1)CCCN2c1nc(C)nc2ccccc12`, the GI50 with KB amounted to 204 nM; in [1], 176 nM; with A549 [2], 211 nM; in the data set on DU-145, 187 nM.
In the case of `COc1ccc2c(c1)C(=O)CCN2c1nc(Cl)nc2ccccc12`, the GI50 was 28 nM in the data set with KB, 33 nM in data set [1], 27 nM in the data set on A549 [2] and 31 nM in the data set on DU-145.
Regarding `COc1ccc2c(c1)CCN2c1nc(C)nc2ccccc12`, the GI50 was 320 nM in the data set on KB, 216 nM in data set [1], 268 nM with A549 [2] and 243 nM in the data set with DU-145.
The like results for `COc1ccc2c(c1)CCN2c1nc(Cl)nc2ccccc12` were, in that order, 227 nM, 197 nM, 233 nM and 165 nM.
For `COc1ccc2c(c1)CCCN2c1nc(Cl)nc2ccccc12`, the values for the Activity entry in the data set with Mus musculus [3] and in the data set with Mus musculus [4] were “Non-toxic” and -7.9%, respectively. Moreover, the inhibition in vivo at 4 mg/kg with MCF7 is 22.9%.
As for `COc1ccc2c(c1)NC(=O)CN2c1nc(C)nc2ccccc12`, the Activity entry with Mus musculus [3] is “Toxic”; with A549 [8], “Dose-dependent effect”. The inhibition at Tubulin (Homo sapiens) [5] was 93%; in the data set filed under Canis lupus familiaris [7], “Dose-dependent effect”; on Tubulin (Homo sapiens) [10] it was 99%. Also, the GI50 came out at 2.3 nM in the data set with KB, 2.2 nM in data set [1], 3.2 nM with A549 [2] and 1.9 nM in the data set with DU-145. Besides, in [6], the IC50 was found to be 550 nM. Further, in the data set on Liver microsome, the t1/2 was found to be 54.81 min. For the same molecule, in the data set with A549 [9], the outcome was Active. For the same molecule, the inhibition result in the data set listed under Canis lupus familiaris [11] was “inactive”. Also, the inhibition entry at Tubulin (Homo sapiens) [12] was “Active”.
For the molecule `COc1ccc2c(c1)C(=O)CCN2c1nc(C)nc2ccccc12`, the inhibition came to 56% at Tubulin (Homo sapiens) [5] and 87% at Tubulin (Homo sapiens) [10]. For the same molecule, the GI50 in the data set with KB was 19 nM; in data set [1], 21 nM; in the data set with A549 [2], 24 nM; in the data set on DU-145, 21 nM. Further, the t1/2 in the data set with Liver microsome was 20.89 min. Also, the solubility in [13] was determined as 1.21 µg/mL (≈ 3.79 µM). Also, half-maximal inhibition at Tubulin (IC50) required 940 nM.
As for `COc1ccc2c(c1)N(C)C(=O)CN2c1nc(C)nc2ccccc12`, the Activity result with Mus musculus [3] is on record as “Non-toxic”; with Mus musculus [4], 2.28%. For the same molecule, the inhibition at Tubulin (Homo sapiens) [5] was 82%; on Tubulin (Homo sapiens) [10] it was 96%. Besides, the 50% growth inhibitory concentration (GI50) with KB came out at 17 nM; in data set [1], 25 nM; in the data set with A549 [2], 19 nM; with DU-145 it was 22 nM. Moreover, in the data set on Liver microsome, the t1/2 came out at 22 min. In addition, the solubility in data set [13] worked out at 4.2 µg/mL (≈ 12.6 µM). Moreover, in the data set with MCF7, the inhibition in vivo at 4 mg/kg worked out at 51%. This molecule also came in with an IC50 against Tubulin of 1300 nM.
On to `Cc1ccc2c(c1)CCCN2c1nc(Cl)nc2ccccc12`, for which the GI50 with KB was determined as 48 nM; in data set [1] it was 46 nM; with A549 [2], 43 nM; in the data set with DU-145, 57 nM.
Consider `COc1ccc2c(c1)CCCCN2c1nc(C)nc2ccccc12`, for which the inhibition on Tubulin (Homo sapiens) [5] came to 46%; on Tubulin (Homo sapiens) [10], 89%. For the same molecule, the 50% growth inhibitory concentration (GI50) with KB was found to be 19 nM; in [1], 20 nM; with A549 [2] it was 21 nM; in the data set with DU-145 it was 18 nM. In addition, the t1/2 in the data set on Liver microsome is 24.85 min. In addition, the solubility in [13] was 2.94 µg/mL (≈ 9.2 µM). At Tubulin, the IC50 was 870 nM.
In the case of `COc1ccc2c(c1)OCCN2c1nc(Cl)nc2ccccc12`, the GI50 is 153 nM in the data set on KB, 195 nM in data set [1], 199 nM in the data set on A549 [2] and 169 nM in the data set on DU-145.
The like results for `Cc1nc(N2CCCc3cc(Br)ccc32)c2ccccc2n1` were, in that order, 178 nM, 169 nM, 211 nM and 198 nM.
`COc1ccc2c(c1)CCCN(c1nc(C)nc3ccccc13)C2`: the GI50 in the data set on KB stood at 19600 nM; in data set [1], 14800 nM; with A549 [2], 16700 nM; with DU-145, 14600 nM.
`COc1cc2c(c(OC)c1OC)-c1ccc(OC)c(=O)cc1[C@@H](NC(C)=O)CC2`: the Activity result in the data set on A549 [8] is “Dose-dependent effect”. For the same molecule, the outcome in the data set on A549 [14] was Active.
In the case of `COc1ccc2c(c1)C(O)CCN2c1nc(C)nc2ccccc12` (centres undefined), the inhibition came to 75% on Tubulin (Homo sapiens) [5] and 94% at Tubulin (Homo sapiens) [10]. The GI50 with KB is 18 nM; in data set [1], 17 nM; in the data set with A549 [2], 19 nM. The t1/2 with Liver microsome is reported as 42.44 min. The solubility in data set [13] stood at 8.72 µg/mL (≈ 27.1 µM). This molecule yielded an IC50 against Tubulin of 970 nM.
In the case of `CC[C@]1(O)C[C@H]2CN(CCc3c([nH]c4ccccc34)[C@@](C(=O)OC)(c3cc4c(cc3OC)N(C=O)[C@H]3[C@@](O)(C(=O)OC)[C@H](OC(C)=O)[C@]5(CC)C=CCN6CC[C@]43[C@@H]65)C2)C1`, in the data set listed under Canis lupus familiaris [15], the inhibition came to 50%.
For `COc1ccc2c(c1)CCCN(c1nc(Cl)nc3ccccc13)C2`, the GI50 with KB is 11300 nM; in data set [1], 5450 nM; with A549 [2], 7570 nM; in the data set on DU-145 it was 6810 nM.
Turning to `COc1ccc2c(c1)CCCCN2c1nc(Cl)nc2ccccc12`, the GI50 in the data set on KB was 227 nM; in [1] it was 197 nM; in the data set with A549 [2], 191 nM; in the data set with DU-145 it was 165 nM.
The matching figures for `COc1ccc2c(c1)OCCN2c1nc(C)nc2ccccc12`: 211 nM, 169 nM, 189 nM and 198 nM.
As for `CC(=O)O[C@H]1C(=O)[C@@]2(C)[C@H]([C@H](OC(=O)c3ccccc3)[C@]3(O)C[C@H](OC(=O)[C@H](O)[C@@H](NC(=O)c4ccccc4)c4ccccc4)C(C)=C1C3(C)C)[C@]1(OC(C)=O)CO[C@@H]1C[C@@H]2O` [PACLITAXEL], the concentration for 50% growth inhibition (GI50) in the data set on KB came to 6.4 nM; in data set [1] it was 1210 nM; in the data set on A549 [2] it was 7.6 nM; in the data set on DU-145 it was 6 nM. The inhibition result at Tubulin (Homo sapiens) [16] was “inactive”.
Turning to `COc1ccc2c(c1)CCCN2c1nc(C)nc2ccccc12`, the inhibition in vivo at 4 mg/kg in the data set on MCF7 was 47.3%. Moreover, in the data set on Mus musculus [4], the Activity is -15.7%.
